Assay results from ChEMBL document CHEMBL3232971, “Synthesis and in vitro evaluation of 12-(substituted aminomethyl) berberrubine derivatives as anti-diabetics” (2014).
Activity calls are given as the source filed them. The calls are words filed in the database; no cut-off is given here.

Columns and labels:
3T3-L1 [1] = test: Reversal of high glucose-induced insulin resistance in mouse 3T3L1 cells; format: functional, cell-based
How it was run: (§1)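 Mouse 3T3-L1 preadipocytes were grown in high-glucose DMEM with 10% FBS and phenol red. At 90% confluence they were differentiated for 4 days with FBS, insulin, dexamethasone and IBMX. Cells were replated and kept 2 days in FBS medium. Insulin resistance was induced over 4 days with low insulin and high dexamethasone. Cells were then treated with sample in phenol red-free high-glucose DMEM, at three concentrations. Controls were normal differentiated cells (blank) and untreated insulin-resistant cells (negative); rosiglitazone was the positive control.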

3T3-L1 [2] = test: Reversal of high glucose-induced insulin resistance in mouse 3T3L1 cells assessed as relative sensitization rate at 10 umol/ml relative to rosiglitazone; format: functional; how it was run: as §1
3T3-L1 [3] = test: Reversal of high glucose-induced insulin resistance in mouse 3T3L1 cells assessed as relative sensitization rate at 1 umol/ml relative to rosiglitazone; format: functional; how it was run: as §1
3T3-L1 [4] = test: Reversal of high glucose-induced insulin resistance in mouse 3T3L1 cells assessed as relative sensitization rate at 0.10 umol/ml relative to rosiglitazone; format: functional; how it was run: as §1
L6 [5] = test: Increase in glucose transport in rat L6 cells assessed as sensitization rate at 10 umol/ml; format: functional
How it was run: (§2)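 Rat L6 myoblasts were grown 24 h in high-glucose DMEM with 10% FBS and phenol red. They were differentiated to myotubes in high-glucose DMEM with 2% FBS for 6–8 days, with medium changed every 48 h. Cells were then starved serum-free overnight, and 4–6 h without serum or glucose. Samples were added in serum-free DMEM with 20 mmol glucose for 16–24 h. Supernatant glucose was read by kit at OD 490 nm. Sensitization rate = (negative OD − sample OD)/(negative OD − blank OD) × 100%, tested at two concentrations.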

L6 [6] = test: Increase in glucose transport in rat L6 cells assessed as sensitization rate at 1 umol/ml; format: functional; how it was run: as §2
3T3-L1 [7] = test: Reversal of high glucose-induced insulin resistance in mouse 3T3L1 cells assessed as insulin sensitization relative to rosiglitazone; format: functional; how it was run: as §1
3T3-L1 [8] = test: Reversal of high glucose-induced insulin resistance in mouse 3T3L1 cells at 1 umol/ml; format: functional, cell-based; how it was run: as §1

SMILES | Activity (3T3-L1 [1]) | Activity (3T3-L1 [2]) [%] | Activity (3T3-L1 [3]) [%] | Activity (3T3-L1 [4]) [%] | Activity (L6 [5]) [%] | Activity (L6 [6]) [%] | fold change (FC) (3T3-L1 [7]) | Activity (3T3-L1 [8])
COc1cc(CN2CCN(C(=O)OC(C)(C)C)CC2)c2cc3[n+](cc2c1O)CCc1cc2c(cc1-3)OCO2.[Cl-] | Dose-dependent effect | 107.3 | 3.14 | -43.33 | 52.51 | 23.32 | – | –
COc1ccc2cc3[n+](cc2c1OC)CCc1cc2c(cc1-3)OCO2.[Cl-] [BERBERINE CHLORIDE] | – | 74.23 | 13.27 | -2.93 | 43.28 | 21.3 | – | –
COc1cc(CN2CCOCC2)c2cc3[n+](cc2c1O)CCc1cc2c(cc1-3)OCO2.[Cl-] | Dose-dependent effect | 115.14 | 68.72 | 28.22 | 57.22 | 26.16 | – | –
COc1cc(CN(c2ccccc2)c2ccccc2)c2cc3[n+](cc2c1O)CCc1cc2c(cc1-3)OCO2.[Cl-] | – | 96.66 | 62.08 | 33.38 | 53.05 | 12.43 | – | –
COc1cc(CN2CCCC2)c2cc3[n+](cc2c1O)CCc1cc2c(cc1-3)OCO2.[Cl-] | – | 73.15 | -12.1 | -22.09 | 40.73 | 7.95 | – | –
COc1cc(CN(C(C)C)C(C)C)c2cc3[n+](cc2c1O)CCc1cc2c(cc1-3)OCO2.[Cl-] | Dose-dependent effect | 112.25 | 28.02 | -64.34 | 46.08 | 17.97 | – | –
COc1cc(CN2CCN(C)CC2)c2cc3[n+](cc2c1O)CCc1cc2c(cc1-3)OCO2.[Cl-] | Dose-dependent effect | 126.29 | 90.23 | -1.09 | 48.55 | 41.9 | 1.26 | Active
CCN(CC)Cc1cc(OC)c(O)c2c[n+]3c(cc12)-c1cc2c(cc1CC3)OCO2.[Cl-] | – | 75.63 | 23.48 | 2.03 | 48.83 | 5.81 | – | –
COc1cc(CN2CCCCC2)c2cc3[n+](cc2c1O)CCc1cc2c(cc1-3)OCO2.[Cl-] | Dose-dependent effect | 102.93 | 41.02 | 8.33 | 43.53 | 15.78 | – | –
COc1cc(CN(C)C)c2cc3[n+](cc2c1O)CCc1cc2c(cc1-3)OCO2.[Cl-] | – | 51.59 | -17.72 | -16.79 | 78.5 | 51.3 | – | –
COc1cc(CN(Cc2ccccc2)Cc2ccccc2)c2cc3[n+](cc2c1O)CCc1cc2c(cc1-3)OCO2.[Cl-] | – | 65.58 | -9.51 | -17.34 | 70.02 | 28.39 | – | –
